Source: PubChem (several laboratories)
ABHD4 inh = inhibitors of mouse ABHD4 | purified mABHD4, FP-Rh probe fluorescence polarization | inhibition, % at 8.92 µM | hit rate 0.54% among 370,000 | AID 720543;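 active = inhibition exceeding the mean over every tested compound plus 3 SD, cut at about 30% in these data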;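 also: 0% = plate median of compound wells and 100% = S159A mutant with DMSO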
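Assay system: mABHD4 protein; medium: HEPES pH 7.0, NaCl, Pluronic buffer; dosing: 8.92 µM, single dose; schedule: 45 min + 60 min at 25 °C; signal: FP readout, ex 525 nm / em 598 nm; read-out: normalized percent inhibition of probe labeling; repeats: single replicate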
SIAE primary = inhibitors of human sialic acid acetylesterase SIAE. SIAE FP-Rh probe binding, fluorescence polarization. inhibition, % at 9.66 µM. hit rate 0.69% among 370,000. AID 1053197;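 active = inhibition above a cutoff: mean of compounds within the control limits plus 3 SD of those, cut at about 17% in these data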;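 also: 0% = plate median of compound wells and 100% = probe without SIAE protein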
JMJD2C inh = human JMJD2C demethylase inhibition; inhibition, % at 2.35 µM; AID 2099; hit rate 0.069% among 330,000; GST-JMJD2C(1-420) H3K9me3 demethylation, DELFIA europium; Q9H3R0;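 active = more than half of a compound's replicate wells show inhibition beyond 50%, single wells judged on their own value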;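 also: signal counts dimethyl H3K9 product captured on neutravidin plate; 0% = median of DMSO wells and 100% = 0.3 times that DMSO median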
Target sequence (Q9H3R0 1-420 limits assumed): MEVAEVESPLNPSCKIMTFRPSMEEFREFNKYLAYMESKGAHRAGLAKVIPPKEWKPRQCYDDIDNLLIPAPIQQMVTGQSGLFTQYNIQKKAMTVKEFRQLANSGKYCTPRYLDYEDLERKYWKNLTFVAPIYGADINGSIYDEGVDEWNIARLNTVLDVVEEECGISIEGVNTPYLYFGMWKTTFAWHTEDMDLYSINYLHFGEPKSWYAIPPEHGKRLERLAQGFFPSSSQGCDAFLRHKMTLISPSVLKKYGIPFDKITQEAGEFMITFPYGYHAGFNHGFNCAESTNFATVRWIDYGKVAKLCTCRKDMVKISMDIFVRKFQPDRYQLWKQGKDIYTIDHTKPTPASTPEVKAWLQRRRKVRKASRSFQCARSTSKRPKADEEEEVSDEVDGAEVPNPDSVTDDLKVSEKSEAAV
PRMT1 FP inh = inhibitors of human PRMT1. recombinant PRMT1, activity-based probe fluorescence polarization. inhibition, % at 2.79 µM. hit rate 1.3% among 370,000;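 active = inhibition above about 21% made by adding two undisclosed values, limit read from the data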
HTRA1 inh = blocks human HTRA1 serine peptidase | Q92743 | recombinant HTRA1, FP-rhodamine activity-based probe, fluorescence polarization | inhibition, % at 5.96 µM | hit rate 0.5% among 340,000 | AID 504803; in the data active = inhibition above about 36%;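 also: 0% = enzyme with DMSO and 100% = wells lacking enzyme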
PRMT1 inh conf = confirmation of human PRMT1 inhibitors; shares compounds with PRMT1 FP inh; recombinant His-PRMT1, activity-based probe fluorescence polarization; inhibition, % at 2.79 µM; hit rate 42% among 3,300;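 active = mean inhibition across replicates above the hit cutoff derived for the earlier primary screen, cut at about 22% in these data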
mABHD4 conf = confirmation of mouse ABHD4 inhibitors; shares compounds with ABHD4 inh; purified mABHD4, FP-Rh probe fluorescence polarization; inhibition, % at 8.92 µM; hit rate 55% among 1,800; AID 720658;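 active = mean inhibition across replicates above the hit cutoff set in the primary screen, cut at about 30% in these data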;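 also: 0% = wild-type ABHD4 with DMSO and 100% = catalytically dead S159A mutant with DMSO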
* hit, by the source's call; i = inactive; x = no result given; ! = not active in a repeat. An excerpt weighted towards active compounds, which were near 2.4% of everything screened.

SMILES | ABHD4 inh | SIAE primary | JMJD2C inh | PRMT1 FP inh | HTRA1 inh | PRMT1 inh conf | mABHD4 conf
O=S(=O)(CC1NCc2ccccc21)NC1CCCC1 (stereo unspecified) | -10 | -1 | x | -2 | x | x | x
CCCS(=O)(=O)NC(=O)C1(C)CCCN(C(=O)c2c(F)ccc(C)c2F)C1 (stereo unspecified) | -5 | -5 | x | -3 | x | x | x
O=C(CSc1ccccn1)c1ccc(F)cc1 | 0 | -3 | -7 | 27* | -3 | 24* | x
Cc1nnc(SCC(=O)Nc2nccs2)n(N)c1=O | 3 | -4 | 16 | -1 | 8 | x | x
O=S(=O)(Nc1cc(Sc2cccc3cccnc23)c(O)c2ccccc12)c1ccccc1 | 42* | 17 | -12 | 91* | x | 67* | 17
NNC(=S)Nc1cccc(-c2n[nH]c(=S)o2)c1 | 35* | 0 | 1 | 34* | 8 | 8 | 22
O=C1NC(=S)NC1=Cc1ccco1 | 33* | -5 | x | 64* | 14 | 13 | 6
Cc1ccc(C)c(N2CCN(C(=O)c3ccc4nc(-c5ccco5)c(-c5ccco5)nc4c3)CC2)c1 | 42* | 14 | 5 | 44* | 7 | 19 | -1
CCCCCN1CCCCC(NC(=O)C(C)(C)C)C1=O (stereo unspecified) | 1 | -2 | x | -2 | x | x | x
C=CCSC1=N/C(=C\c2cc(OCC)c(OC(C)=O)c([N+](=O)[O-])c2)C(=O)S1 | 37* | -11 | 0 | 28* | 28 | 8 | 85*
Cc1ccc(S(=O)(=O)NNC(=O)C(=O)NNS(=O)(=O)c2ccc(C)cc2)cc1 | 4 | 2 | 7 | 1 | 4 | x | x
Cc1ccc(S(=O)(=O)N2C[C@H]3C(=O)C[C@@H](c4ccccc4)N(S(=O)(=O)c4ccc(Br)cc4)[C@H]3C[C@H]2c2ccccc2)cc1 | -13 | -31 | x | 1 | x | x | x
Cn1c(SSc2ccc(-c3cccnc3)n2C)ccc1-c1cccnc1 | 7 | 5 | x | 69* | -2 | 77* | x
CCn1c(C)cc(/C=C2/NC(=O)N(CC(=O)Nc3cccc(C)c3)C2=O)c1C | -5 | 3 | -3 | 6 | 1 | x | x
COC(=O)CNC(=O)C1Nc2ccc(OC(F)(F)F)cc2C2C=CCC12 (stereo unspecified) | 47* | 5 | -36 | 37* | 27 | 2 | -4
Oc1ccccc1C(=S)N1CCN(C(=S)c2ccccc2O)CC1 | -5 | 1 | 2 | 42* | 1 | 19 | x
O=C(/C=C/c1ccc(-c2ccccc2[N+](=O)[O-])o1)c1ccccc1 | 32* | 12 | 19 | 28* | -24 | -2 | 11
COC(=O)C1CN(Cc2cn(Cc3ccccc3)nn2)CCS(=O)(=O)N1Cc1ccc(OC)cc1 (stereo unspecified) | 1 | 4 | x | -2 | x | x | x
CC(=O)Nc1ccc(NC(=O)CC2SC(=O)N(CC(=O)c3ccccc3)C2=O)cc1 (stereo unspecified) | -1 | 0 | 7 | 29* | -1 | 20 | x
COc1ccc(S[C@]2(C(=O)N3CCN(C(C)=O)CC3)CC(=O)N(S(=O)(=O)c3ccc(F)cc3)[C@@H]2c2ccc(OC)cc2)cc1 | 11 | 9 | x | 43* | x | 37* | x
CCCC[C@H]1C2CC(OC(=O)Nc3cccc(Br)c3)C(C2)[C@H]2CCCCN21 (stereo partly specified) | 1 | -4 | x | 1 | x | x | x
Nc1c(C(=O)NCC(O)c2ccccc2)cnn1-c1ccccc1 (stereo unspecified) | 2 | -1 | x | -5 | x | x | x
COc1ccc(S[C@]2(C(=O)N3CCOCC3)CC(=O)N(C(=O)c3ccccc3)[C@@H]2c2ccc(OC)cc2)cc1 | 2 | 8 | x | 80* | x | 77* | x
O=C1OC(/C(=C\Nc2cc(Cl)ccc2O)[N+](=O)[O-])c2ccccc21 (stereo unspecified) | 42* | 4 | -1 | 29* | 5 | 0 | 8
Cc1nc(S/C(=C\c2ccc(-c3ccc(C(=O)O)c(Cl)c3)o2)C(=O)O)n[nH]1 | 39* | 4 | -6 | 33* | 6 | 39* | 54*
SMILES | ABHD4 inh | SIAE primary | JMJD2C inh | PRMT1 FP inh | HTRA1 inh | PRMT1 inh conf | mABHD4 conf
c1ccc(Sc2ccncc2)cc1 | 0 | -6 | x | -3 | 2 | x | x
O=C(O)c1ccc2nc(-c3ccccc3)c(-c3ccccc3)nc2c1 | -15 | -7 | 1 | 0 | 3 | x | x
O=C(CSC1=Nc2ccccc2C2CC=NN12)Nc1ccc(F)cc1Cl (stereo unspecified) | 2 | 2 | x | 32* | -15 | 43* | x
N#CC1=C(N)n2c(s/c(=C\c3ccco3)c2=O)=C(C#N)C1c1ccco1 (stereo unspecified) | 32* | 6 | -28 | 41* | 20 | 17 | -20
O=C(CSc1ccccn1)Nc1ccc2c(c1)C(=O)c1ccccc1C2=O | 8 | -3 | -26 | 1 | 1 | x | x
CC(C)Sc1nc(SCC(=O)NCc2ccco2)c2c3c(sc2n1)COC(C)(C)C3 | -22 | -14 | 10 | 31* | -24 | 10 | x
CCC[C@H]1[C@@H](OC(=O)NCc2ccccc2Cl)CC[C@@]23CCCN2C(=O)CCC[C@@H]13 | 4 | -4 | x | -3 | x | x | x
Cc1[nH]c(=S)c(C#N)c(C)c1C(=O)Nc1ccccc1 | 10 | 1 | -6 | 33* | 2 | 13 | x
NC1=NS(=O)(=O)Nc2ccccc21 | -2 | -1 | x | -3 | x | x | x
CCCCCCCCN1C(=O)N2Cc3cc(OC)ccc3C2CS1(=O)=O (stereo unspecified) | -3 | 5 | x | 1 | x | x | x
C[C@@H]1CN([C@@H](C)CO)S(=O)(=O)c2ccc(Br)cc2O[C@@H]1CN(C)Cc1ccc2c(c1)OCO2 | 3 | 1 | x | -1 | x | x | x
CC(=Nc1ccc(O)cc1)c1sc2ccccc2c1O | 39* | 2 | i | 27* | 10 | 13 | 0
CCOc1cc(/C=C2\CCCc3c2nc2ccccc2c3C(=O)O)ccc1OC | 32* | 17 | -2 | 117* | 0 | 0 | 27
Cc1ccc(-c2ccccc2)n1-c1ccc(C(=O)O)cc1 | 36* | 1 | -9 | 73* | -8 | -1 | -8
CCN(CC)C(=S)SCC(=O)Nc1ccc(S(N)(=O)=O)cc1 | -3 | 0 | -10 | -4 | 3 | x | x
Cc1ccc(C(=O)NC2CCCCN(Cc3cccc(Cl)c3)C2=O)c(C)c1 (stereo unspecified) | 3 | -1 | x | 0 | x | x | x
Cc1cc(Cl)ccc1OCC(=O)N/N=C/c1ccc[nH]1 | -1 | 11 | x | 0 | x | x | x
COc1cccc(-c2cc3nc(-c4ccccc4)cc(N4CCN(C(=O)c5ccoc5)CC4)n3n2)c1 | -22 | -27 | x | 2 | -88 | x | x
O=S1(=O)C=CCN1Cc1cn(Cc2cccc(Cl)c2)nn1 | 0 | -3 | x | 2 | x | x | x
O=S(=O)(Nc1nc(-c2ccco2)c(-c2ccco2)s1)c1ccc(F)cc1F | 47* | -1 | x | 45* | 5 | 20 | 12
